Assay results as given in ChEMBL document CHEMBL4706709, “Withanolides from dietary tomatillo suppress HT1080 cancer cell growth by targeting mutant IDH1” (Bioorg Med Chem, 2021).
Calls of active or inactive are those of the source. The rule behind the calls is not given here.

Tests used:
[1] = biological target: T1, Isocitrate dehydrogenase [NADP] cytoplasmic (Homo sapiens, UniProt O75874, R132H); assay: Inhibition of C-terminal His6-tagged IDH1 R132H mutant (unknown origin) expressed in Escherichia coli BL21 (DE) using alpha-ketoglutarate as substrate preincubated for 10 mins followed by substrate addition and measured at 1 min interval for 20 mins in presence of NADPH
T1 sequence (O75874 2-414 R132H limits assumed): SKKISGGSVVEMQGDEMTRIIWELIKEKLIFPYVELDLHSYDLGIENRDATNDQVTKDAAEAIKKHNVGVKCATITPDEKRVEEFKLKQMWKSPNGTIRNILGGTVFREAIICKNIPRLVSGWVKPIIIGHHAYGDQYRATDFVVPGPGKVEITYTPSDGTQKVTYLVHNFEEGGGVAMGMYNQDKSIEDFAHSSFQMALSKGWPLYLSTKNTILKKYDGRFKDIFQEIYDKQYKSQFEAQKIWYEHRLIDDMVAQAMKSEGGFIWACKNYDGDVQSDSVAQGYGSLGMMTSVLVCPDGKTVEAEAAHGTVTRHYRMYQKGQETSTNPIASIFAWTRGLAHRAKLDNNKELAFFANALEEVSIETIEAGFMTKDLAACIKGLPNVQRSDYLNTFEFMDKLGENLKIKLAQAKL
Procedure, shortened: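 His-tagged IDH1 R132H at 2 μM in 50 mM HEPES pH 7.5 with 4 mM MgCl2 and 100 μM NADPH. Compound preincubated with enzyme 10 min, then reaction started with 2 mM α-KG. NADPH consumption read at 340 nm every 1 min for 20 min. IC50 from mean of three independent assays.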

[2] = biological target: Isocitrate dehydrogenase [NADP] cytoplasmic (Homo sapiens, UniProt O75874); assay: Inhibition of wild-type IDH1 (unknown origin) in presence of sodium(D)-isocitrate and NADP+
Sequence of Isocitrate dehydrogenase [NADP] cytoplasmic (Homo sapiens, UniProt O75874) (O75874 whole entry): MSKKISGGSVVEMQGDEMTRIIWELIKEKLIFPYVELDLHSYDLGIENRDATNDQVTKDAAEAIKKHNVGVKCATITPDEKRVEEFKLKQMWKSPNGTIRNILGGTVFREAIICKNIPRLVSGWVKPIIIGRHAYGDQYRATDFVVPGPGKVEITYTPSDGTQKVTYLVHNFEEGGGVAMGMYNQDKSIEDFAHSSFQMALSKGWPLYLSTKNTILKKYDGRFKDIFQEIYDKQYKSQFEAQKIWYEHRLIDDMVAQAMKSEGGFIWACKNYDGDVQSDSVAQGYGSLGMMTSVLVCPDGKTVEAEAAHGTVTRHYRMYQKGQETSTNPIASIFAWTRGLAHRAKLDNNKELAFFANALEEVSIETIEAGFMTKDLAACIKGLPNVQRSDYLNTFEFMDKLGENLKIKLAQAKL
Procedure, shortened: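 Wild-type IDH1 purified at 43 nM in 50 mM HEPES pH 7.5 with 50 μM sodium D-isocitrate, 4 mM MgCl2 and 1 mM NADP+. NADPH production monitored at 340 nm. IC50 from mean of three independent assays.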

[3] = biological target: T1, Isocitrate dehydrogenase [NADP] cytoplasmic; assay: Binding affinity to C-terminal His6-tagged IDH1 R132H mutant (unknown origin) expressed in Escherichia coli BL21 (DE) measured after 20 mins by Red-NHS fluorescence dye-based microscale thermophoresis analysis
Procedure, shortened: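 IDH1 R132H fluorescently labelled (RED kit) and used at 20 nM in 20 mM HEPES pH 7.5 with 0.05% Tween-20. Mixed 1:1 with a ligand dilution series, 20 min at room temperature. Loaded in standard capillaries, 10 min at 25 °C. Thermophoresis read at 20% laser and 100% LED power, Kd fitted from the curve.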

[4] = tested on: HT-1080; assay: Antiproliferative activity against human HT-1080 cells assessed as reduction in cell proliferation measured after 48 hrs by CCK8 assay; assay type: functional, cell-based; conditions: HT-1080, 48 h
Procedure, shortened: (§1)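 HT1080 cells (IDH1 R132C) in high-glucose DMEM with 10% FBS, 37 °C, 5% CO2. Adherent cells exposed to compound in fresh medium for 48 h, DMSO kept below 0.5%. Viability by CCK8, absorbance at 450 nm. Three repeats.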

[5] = tested on: HT-1080; assay: Antiproliferative activity against human HT-1080 cells assessed as reduction in number of EdU-positive cells measured after 24 hrs by EdU and DAPI staining based fluorescence microscopic analysis; assay type: functional, cell-based; conditions: dose 3.25-6.5 µM
Procedure, shortened: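 Log-phase HT1080 cells treated 24 h with 3.25 or 6.5 μM compound or DMSO. Then 50 μM EdU in serum-free DMEM for 2 h. Fixed in 4% paraformaldehyde, quenched with glycine, permeabilised with 0.5% Triton X-100. Apollo dye reaction for 30 min, DAPI nuclear counterstain, fluorescence microscopy. Three repeats.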

[6] = tested on: HT-1080; assay: Induction of apoptosis in human HT-1080 cells assessed as nuclear fragmentation at 3.25 to 6.5 uM measured after 48 hrs by Hoechst 33258 and DAPI staining based fluorescence microscopic analysis; assay type: functional, cell-based; conditions: dose 3.25-6.5 µM
Procedure, shortened: (§2)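 HT1080 cells exposed 48 h to 3.25 or 6.5 μM compound. Blocked 2 h, then stained 30 min with Hoechst 33258. Nuclear morphology viewed by fluorescence microscopy (×200).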

[7] = tested on: HT-1080; assay: Induction of apoptosis in human HT-1080 cells assessed as appearance of densely stained nucleus at 3.25 to 6.5 uM measured after 48 hrs by Hoechst 33258 and DAPI staining based fluorescence microscopic analysis; assay type: functional, cell-based; conditions: dose 3.25-6.5 µM; procedure, shortened: as §2
[8] = tested on: HT-1080; assay: Induction of apoptosis in human HT-1080 cells assessed as viable cells at 6.5 uM measured after 48 hrs by Annexin V-FITC/propidium iodide staining based flow cytometry (reference value: 66.6%); assay type: functional; conditions: read-out: Activity
[9] = tested on: HT-1080; assay: Induction of apoptosis in human HT-1080 cells assessed as early apoptotic cells at 6.5 uM measured after 48 hrs by Annexin V-FITC/propidium iodide staining based flow cytometry (reference value: 0%); assay type: functional
[10] = tested on: HT-1080; assay: Induction of apoptosis in human HT-1080 cells assessed as late apoptotic cells at 6.5 uM measured after 48 hrs by Annexin V-FITC/propidium iodide staining based flow cytometry (reference value: 3.2%); assay type: functional
[11] = tested on: HT-1080; assay: Induction of apoptosis in human HT-1080 cells assessed as necrotic cells at 6.5 uM measured after 48 hrs by Annexin V-FITC/propidium iodide staining based flow cytometry (reference value: 30.2%); assay type: functional
[12] = tested on: Isocitrate dehydrogenase [NADP] cytoplasmic (Homo sapiens), O75874 [R132H]; assay: Inhibition of IDH1 […] assessed as reduction in R-2-HG concentration measured after 48 hrs by LC-MS/MS analysis; assay type: cell-based; conditions: dose 0.94-30 µM
Sequence of Isocitrate dehydrogenase [NADP] cytoplasmic (Homo sapiens), O75874 [R132H] (O75874 whole entry R132H): as the sequence (O75874 whole entry) above, with R132H counted along it
Procedure, shortened: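 HT1080 cells treated 48 h with 0.94–30 μM compound or DMSO. Medium diluted in methanol and centrifuged. R-2-HG in the supernatant quantified by LC-MS/MS (ESI, MRM) on a C18 column, gradient of methanol against 10 mM ammonium acetate pH 7.4. Peak area normalised to internal standard, IC50 from the dose–response curve.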

[13] = tested on: Isocitrate dehydrogenase [NADP] cytoplasmic (Homo sapiens), O75874 [R132H]; assay: Inhibition of IDH1 […] assessed as down regulation of H3K9me3 expression at 3.25 to 6.5 uM measured after 48 hrs by Western blot analysis; assay type: cell-based; conditions: dose 3.25-6.5 µM
Procedure, shortened: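 HT1080 cells in 6-well plates treated 48 h. Lysed in RIPA, protein measured by BCA. Run on 12% SDS-PAGE, blotted to PVDF, blocked in 5% milk 1 h. Probed with H3K9me3 primary antibody, β-actin also available, then HRP secondary.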

[14] = tested on: Isocitrate dehydrogenase [NADP] cytoplasmic (Homo sapiens), O75874 [R132H]; assay: Inhibition of IDH1 […] assessed as down regulation of H3K9me3 expression at 6.5 uM measured after 48 hrs by DAPI staining based immunofluorescence microscopic analysis; assay type: cell-based
Procedure, shortened: (§3)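 HT1080 cells on slides exposed 48 h to 3.25 or 6.5 μM compound. Fixed in 4% paraformaldehyde 15 min, permeabilised with 0.1% Triton X-100 for 5 min at 4 °C, blocked 2 h in 5% BSA. Primary antibody (H3K9me3, HIF-1α or p53, 1:100) overnight at 4 °C. Fluorescent secondary (1:500) 1 h in the dark, DAPI counterstain, imaged.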

[15] = tested on: Isocitrate dehydrogenase [NADP] cytoplasmic (Homo sapiens), O75874 [R132H]; assay: Inhibition of IDH1 […] assessed as reduction in HIF-1alpha accumulation at 3.25 to 6.5 uM measured after 48 hrs by DAPI staining based immunofluorescence microscopic analysis; assay type: cell-based; conditions: dose 3.25-6.5 µM; procedure, shortened: as §3
[16] = tested on: Isocitrate dehydrogenase [NADP] cytoplasmic (Homo sapiens), O75874 [R132H]; assay: Inhibition of IDH1 […] assessed as increase in p53 expression at 3.25 to 6.5 uM measured after 48 hrs by DAPI staining based immunofluorescence microscopic analysis; assay type: cell-based; conditions: dose 3.25-6.5 µM; procedure, shortened: as §3
[17] = tested on: HT-1080; assay: Antiproliferative activity against human HT-1080 cells transfected with shIDH1 R132C assessed as reduction in cell proliferation at 1.25 to 10 uM measured after 48 hrs by CCK8 assay; assay type: functional, cell-based; conditions: dose 1.25-10 µM; procedure, shortened: as §1

`C[C@@]12C[C@H]3OC(=O)[C@@H]1CO[C@]14O[C@@]5([C@H]2C1=O)[C@@]3(C)OC(=O)[C@@]5(O)CC[C@H]1[C@H]4C[C@H]2O[C@]23CC=CC(=O)[C@]13C` was tested, and the IC50 [1] was 0.63 µM, the IC50 [2] was over 200 µM and the Kd [3] was 15.3 µM. The IC50 [4] was 2.41 µM, the Activity [5] was “Dose-dependent effect” and the Activity [6] was “Active”. For the same compound, the Activity [7] was “Active”, the viability at 6.5 µM [8] was 19.9% and the Activity [9] was 55%. For the same compound, the Activity [10] was 23.9%, the Activity [11] was 1.1% and the inhibition [12] was “Dose-dependent effect”. The inhibition [13] was “Active”, the inhibition [14] was “Active” and the inhibition [15] was “Active”. The inhibition [16] was “Active” and the Activity [17] was “Active”.
Compound `C[C@]12C(=O)C=CCC1=CC[C@@H]1[C@@H]2CC[C@]2(O)C(=O)O[C@@]3(C)[C@H]4C[C@]5(C)[C@@H](CO[C@@]16O[C@@]32[C@H]5C6=O)C(=O)O4` [PHYSALIN B] has an IC50 [1] of 1.26 µM, an IC50 [2] of over 200 µM and a Kd [3] of 45.3 µM.
